Measured values published in ChEMBL document CHEMBL4406921, “Discovery of Axelopran (TD-1211): A Peripherally Restricted μ-Opioid Receptor Antagonist” (ACS Med Chem Lett, 2019).
pKi: −log10 of the molar value.

molecular target: Delta-type opioid receptor (Homo sapiens, UniProt P41143); experiment: Displacement of [3H]-DPN from recombinant human delta opioid receptor expressed in CHO-K1 cell membranes by radioligand binding assay; details: not given
Outline: (§1)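 Membranes from CHO-K1 cells stably transfected with human recombinant μ or δ receptor, or guinea pig κ receptor; competition with [3H]-DPN radioligand; affinity reported as pKi.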

Delta-type opioid receptor, sequence (P41143 whole entry): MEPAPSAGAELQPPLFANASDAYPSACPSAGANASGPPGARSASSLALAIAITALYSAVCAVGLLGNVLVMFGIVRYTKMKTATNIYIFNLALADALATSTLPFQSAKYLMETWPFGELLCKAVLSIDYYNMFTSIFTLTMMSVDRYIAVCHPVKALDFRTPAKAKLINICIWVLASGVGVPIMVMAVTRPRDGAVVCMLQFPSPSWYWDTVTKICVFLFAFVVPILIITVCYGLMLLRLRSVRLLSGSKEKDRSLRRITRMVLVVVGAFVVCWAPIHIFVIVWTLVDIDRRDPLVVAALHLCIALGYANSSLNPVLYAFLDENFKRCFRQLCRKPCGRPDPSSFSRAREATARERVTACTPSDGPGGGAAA

Q: With `NC(=O)c1cccc([C@H]2C[C@H]3CC[C@@H](C2)N3CCN(CC2CCCC2)C(=O)CO)c1` as the compound, how does the pKi read?
A: 7.80

Q: With `NC(=O)c1cccc([C@H]2C[C@H]3CC[C@@H](C2)N3CCN(Cc2ccccc2)C(=O)CO)c1` as the compound, how does the pKi read?
A: 8.30

Q: With `NC(=O)c1cccc([C@H]2C[C@H]3CC[C@@H](C2)N3CCN(CC2CCCCC2)C(=O)c2ccco2)c1` as the compound, how does the pKi read?
A: 8.90

Q: With `C[C@H]1CN(CCCc2ccccc2)CC[C@@]1(C)c1cccc(O)c1` as the compound, how does the pKi read?
A: 8.90

Q: With `CCC(CC)CN(CCCCCCN1[C@@H]2CC[C@H]1C[C@@H](c1cccc(C(N)=O)c1)C2)C(=O)CO` as the compound, how does the pKi read?
A: 7.60

Q: With `NC(=O)c1cccc([C@H]2C[C@H]3CC[C@@H](C2)N3CCN(CC2CCOCC2)C(=O)CO)c1` as the compound, how does the pKi read?
A: 6.70

molecular target: Kappa-type opioid receptor (Cavia porcellus, UniProt P41144); experiment: Displacement of [3H]-DPN from guinea pig kappa opioid receptor expressed in CHO-K1 cell membranes by radioligand binding assay; details: not given; outline: as §1
Sequence (P41144 whole entry): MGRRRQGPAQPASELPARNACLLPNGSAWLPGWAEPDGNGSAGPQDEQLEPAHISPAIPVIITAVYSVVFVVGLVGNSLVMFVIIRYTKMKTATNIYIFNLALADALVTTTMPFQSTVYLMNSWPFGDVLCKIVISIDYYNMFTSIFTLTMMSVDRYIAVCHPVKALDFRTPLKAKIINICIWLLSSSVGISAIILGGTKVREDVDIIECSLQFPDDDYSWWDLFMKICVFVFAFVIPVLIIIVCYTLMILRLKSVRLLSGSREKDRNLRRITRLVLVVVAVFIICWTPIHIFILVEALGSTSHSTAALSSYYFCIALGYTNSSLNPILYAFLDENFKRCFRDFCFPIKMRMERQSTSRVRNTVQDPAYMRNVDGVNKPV

Q: With `NC(=O)c1cccc([C@H]2C[C@H]3CC[C@@H](C2)N3CCN(CC2CCCC2)C(=O)CO)c1` as the compound, how does the pKi read?
A: 9.50

Q: With `NC(=O)c1cccc([C@H]2C[C@H]3CC[C@@H](C2)N3CCN(Cc2ccccc2)C(=O)CO)c1` as the compound, how does the pKi read?
A: 9.70

Q: With `NC(=O)c1cccc([C@H]2C[C@H]3CC[C@@H](C2)N3CCN(CC2CCCCC2)C(=O)c2ccco2)c1` as the compound, how does the pKi read?
A: 10.00

Q: With `C[C@H]1CN(CCCc2ccccc2)CC[C@@]1(C)c1cccc(O)c1` as the compound, how does the pKi read?
A: 9.10

Q: With `NC(=O)c1cccc([C@H]2C[C@H]3CC[C@@H](C2)N3CCN(CC2CCOCC2)C(=O)CO)c1` as the compound, how does the pKi read?
A: 8.20

test system: not listed separately; experiment: Permeability coefficient, Kp in human Caco2 cells; assay type: ADME, cell-based; details: Caco-2, read-out: Kp

Q: Which Papp does the source give for `NC(=O)c1cccc([C@H]2C[C@H]3CC[C@@H](C2)N3CCN(CC2CCCC2)C(=O)CO)c1` here?
A: 12 ×10⁻⁶ cm/s

Q: For `NC(=O)c1cccc([C@H]2C[C@H]3CC[C@@H](C2)N3CCN(Cc2ccccc2)C(=O)CO)c1`, which Papp is on record?
A: 21 ×10⁻⁶ cm/s

Q: Which Papp does the source give for `NC(=O)c1cccc([C@H]2C[C@H]3CC[C@@H](C2)N3CCN(CC2CCOCC2)C(=O)CO)c1` here?
A: < 1 ×10⁻⁶ cm/s

test system: not listed separately; experiment: Half life in rat liver microsomes at 3 uM; assay type: ADME, Microsome; details: not given

Q: For `NC(=O)c1cccc([C@H]2C[C@H]3CC[C@@H](C2)N3CCN(CC2CCCC2)C(=O)CO)c1`, which half-life at 3 µM is on record?
A: 90 min

Q: With `NC(=O)c1cccc([C@H]2C[C@H]3CC[C@@H](C2)N3CCN(Cc2ccccc2)C(=O)CO)c1` as the compound, how does the half-life at 3 µM read?
A: 85 min

Q: With `NC(=O)c1cccc([C@H]2C[C@H]3CC[C@@H](C2)N3CCN(CC2CCCCC2)C(=O)c2ccco2)c1` as the compound, how does the half-life at 3 µM read?
A: 10 min

Q: For `C[C@H]1CN(CCCc2ccccc2)CC[C@@]1(C)c1cccc(O)c1`, which half-life at 3 µM is on record?
A: 6 min

Q: With `CCC(CC)CN(CCCCCCN1[C@@H]2CC[C@H]1C[C@@H](c1cccc(C(N)=O)c1)C2)C(=O)CO` as the compound, how does the half-life at 3 µM read?
A: 26 min

Q: Which half-life at 3 µM does the source give for `NC(=O)c1cccc([C@H]2C[C@H]3CC[C@@H](C2)N3CCN(CC2CCOCC2)C(=O)CO)c1` here?
A: 90 min

molecular target: T1, Mu-type opioid receptor (Homo sapiens, UniProt P35372); experiment: Antagonist activity at human recombinant mu opioid receptor expressed in CHO-K1 cell membranes assessed as intrinsic activity at 10 pM to 20 uM incubated for 30 mins in presence of Eu-GTP by DELFIA GTP binding assay relative to DAMGO; details: not given
T1 sequence (P35372 whole entry): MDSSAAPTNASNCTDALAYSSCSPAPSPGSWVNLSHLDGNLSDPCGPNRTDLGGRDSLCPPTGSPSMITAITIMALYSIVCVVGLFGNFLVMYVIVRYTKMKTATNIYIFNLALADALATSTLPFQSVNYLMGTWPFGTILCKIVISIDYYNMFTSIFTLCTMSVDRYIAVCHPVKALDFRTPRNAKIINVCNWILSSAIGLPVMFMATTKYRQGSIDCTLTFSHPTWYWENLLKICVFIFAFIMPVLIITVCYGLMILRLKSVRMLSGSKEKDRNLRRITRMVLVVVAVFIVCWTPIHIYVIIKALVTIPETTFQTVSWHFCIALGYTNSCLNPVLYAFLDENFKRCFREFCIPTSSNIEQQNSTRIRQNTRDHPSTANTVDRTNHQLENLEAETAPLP

Q: For `NC(=O)c1cccc([C@H]2C[C@H]3CC[C@@H](C2)N3CCN(CC2CCCC2)C(=O)CO)c1`, which Intrinsic activity is on record?
A: 4%

Q: For `NC(=O)c1cccc([C@H]2C[C@H]3CC[C@@H](C2)N3CCN(Cc2ccccc2)C(=O)CO)c1`, which Intrinsic activity is on record?
A: -3%

Q: Which Intrinsic activity does the source give for `NC(=O)c1cccc([C@H]2C[C@H]3CC[C@@H](C2)N3CCN(CC2CCCCC2)C(=O)c2ccco2)c1` here?
A: 1%

Q: Which Intrinsic activity does the source give for `C[C@H]1CN(CCCc2ccccc2)CC[C@@]1(C)c1cccc(O)c1` here?
A: -21%

Q: For `CCC(CC)CN(CCCCCCN1[C@@H]2CC[C@H]1C[C@@H](c1cccc(C(N)=O)c1)C2)C(=O)CO`, which Intrinsic activity is on record?
A: -2%

Q: For `NC(=O)c1cccc([C@H]2C[C@H]3CC[C@@H](C2)N3CCN(CC2CCOCC2)C(=O)CO)c1`, which Intrinsic activity is on record?
A: 0%

test system: not listed separately; experiment: Half life in human liver microsomes at 3 uM; assay type: ADME, Microsome; details: not given

Q: Which half-life at 3 µM does the source give for `NC(=O)c1cccc([C@H]2C[C@H]3CC[C@@H](C2)N3CCN(CC2CCCC2)C(=O)CO)c1` here?
A: 90 min

Q: Which half-life at 3 µM does the source give for `NC(=O)c1cccc([C@H]2C[C@H]3CC[C@@H](C2)N3CCN(Cc2ccccc2)C(=O)CO)c1` here?
A: 90 min

Q: For `NC(=O)c1cccc([C@H]2C[C@H]3CC[C@@H](C2)N3CCN(CC2CCCCC2)C(=O)c2ccco2)c1`, which half-life at 3 µM is on record?
A: 17 min

Q: With `CCC(CC)CN(CCCCCCN1[C@@H]2CC[C@H]1C[C@@H](c1cccc(C(N)=O)c1)C2)C(=O)CO` as the compound, how does the half-life at 3 µM read?
A: 9 min

Q: With `NC(=O)c1cccc([C@H]2C[C@H]3CC[C@@H](C2)N3CCN(CC2CCOCC2)C(=O)CO)c1` as the compound, how does the half-life at 3 µM read?
A: 90 min

molecular target: T1, Mu-type opioid receptor; experiment: Displacement of [3H]-DPN from recombinant human mu opioid receptor expressed in CHO-K1 cell membranes by radioligand binding assay; details: not given; outline: as §1

Q: With `NC(=O)c1cccc([C@H]2C[C@H]3CC[C@@H](C2)N3CCN(CC2CCCC2)C(=O)CO)c1` as the compound, how does the pKi read?
A: 9.60

Q: With `NC(=O)c1cccc([C@H]2C[C@H]3CC[C@@H](C2)N3CCN(CC2CCCCC2)C(=O)c2ccco2)c1` as the compound, how does the pKi read?
A: 10.00

Q: With `C[C@H]1CN(CCCc2ccccc2)CC[C@@]1(C)c1cccc(O)c1` as the compound, how does the pKi read?
A: 10.00

Q: With `CCC(CC)CN(CCCCCCN1[C@@H]2CC[C@H]1C[C@@H](c1cccc(C(N)=O)c1)C2)C(=O)CO` as the compound, how does the pKi read?
A: 9.00

Q: With `NC(=O)c1cccc([C@H]2C[C@H]3CC[C@@H](C2)N3CCN(CC2CCOCC2)C(=O)CO)c1` as the compound, how does the pKi read?
A: 7.90

test system: not listed separately; experiment: Half life in dog liver microsomes at 3 uM; assay type: ADME, Canis lupus familiaris, Microsome; details: not given

Q: Which half-life at 3 µM does the source give for `NC(=O)c1cccc([C@H]2C[C@H]3CC[C@@H](C2)N3CCN(CC2CCCC2)C(=O)CO)c1` here?
A: 14 min

Q: For `NC(=O)c1cccc([C@H]2C[C@H]3CC[C@@H](C2)N3CCN(Cc2ccccc2)C(=O)CO)c1`, which half-life at 3 µM is on record?
A: 90 min

Q: With `NC(=O)c1cccc([C@H]2C[C@H]3CC[C@@H](C2)N3CCN(CC2CCCCC2)C(=O)c2ccco2)c1` as the compound, how does the half-life at 3 µM read?
A: 2 min

Q: With `CCC(CC)CN(CCCCCCN1[C@@H]2CC[C@H]1C[C@@H](c1cccc(C(N)=O)c1)C2)C(=O)CO` as the compound, how does the half-life at 3 µM read?
A: 9 min

Q: Which half-life at 3 µM does the source give for `NC(=O)c1cccc([C@H]2C[C@H]3CC[C@@H](C2)N3CCN(CC2CCOCC2)C(=O)CO)c1` here?
A: 90 min
